Data as given in ChEMBL document CHEMBL1135993, “4,5-diphenyltriazol-3-ones: openers of large-conductance Ca(2+)-activated potassium (maxi-K) channels” (J Med Chem, 2002).

The molecules below were run against Calcium-activated potassium channel subunit alpha-1 (Mus musculus) (UniProt Q08460) (assay: Percent opening of mouse maxi-K channel expressed in xenopus oocyte at a concentration of 20 umolar under voltage clamp.). Conditions: Xenopus laevis oocytes.
Calcium-activated potassium channel subunit alpha-1 (Mus musculus), sequence (Q08460 whole entry): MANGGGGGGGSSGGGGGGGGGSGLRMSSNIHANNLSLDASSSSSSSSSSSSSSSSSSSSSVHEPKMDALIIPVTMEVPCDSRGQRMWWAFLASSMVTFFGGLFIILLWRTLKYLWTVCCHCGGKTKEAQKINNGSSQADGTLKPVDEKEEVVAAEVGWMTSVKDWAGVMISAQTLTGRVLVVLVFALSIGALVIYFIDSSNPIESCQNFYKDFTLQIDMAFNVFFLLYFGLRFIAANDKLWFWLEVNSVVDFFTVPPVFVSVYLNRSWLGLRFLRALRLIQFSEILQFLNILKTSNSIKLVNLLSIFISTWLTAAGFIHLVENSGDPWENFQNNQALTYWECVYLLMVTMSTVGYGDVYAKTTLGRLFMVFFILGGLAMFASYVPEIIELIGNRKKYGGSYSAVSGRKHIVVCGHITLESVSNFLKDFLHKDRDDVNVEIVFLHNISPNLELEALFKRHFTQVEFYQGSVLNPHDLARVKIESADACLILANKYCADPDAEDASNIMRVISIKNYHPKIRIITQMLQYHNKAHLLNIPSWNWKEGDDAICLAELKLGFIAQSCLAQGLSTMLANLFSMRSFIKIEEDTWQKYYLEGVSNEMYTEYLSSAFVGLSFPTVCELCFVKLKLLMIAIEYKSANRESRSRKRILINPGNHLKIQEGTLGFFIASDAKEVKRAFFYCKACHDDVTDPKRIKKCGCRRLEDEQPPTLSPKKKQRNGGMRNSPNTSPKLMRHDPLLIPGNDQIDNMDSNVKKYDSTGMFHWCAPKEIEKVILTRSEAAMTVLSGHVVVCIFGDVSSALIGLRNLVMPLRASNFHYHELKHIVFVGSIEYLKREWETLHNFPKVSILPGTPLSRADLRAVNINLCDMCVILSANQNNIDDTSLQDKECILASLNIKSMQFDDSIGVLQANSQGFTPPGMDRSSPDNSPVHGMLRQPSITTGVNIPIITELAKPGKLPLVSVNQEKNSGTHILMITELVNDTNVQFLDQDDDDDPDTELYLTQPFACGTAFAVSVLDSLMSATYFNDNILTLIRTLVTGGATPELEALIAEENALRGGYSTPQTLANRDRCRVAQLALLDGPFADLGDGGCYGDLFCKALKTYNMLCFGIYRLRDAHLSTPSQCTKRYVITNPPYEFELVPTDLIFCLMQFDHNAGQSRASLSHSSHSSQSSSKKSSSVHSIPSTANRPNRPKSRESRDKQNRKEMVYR
Assay type: functional
Summary of the method: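 Xenopus laevis oocytes injected with mSlo cRNA 2–6 days before recording, kept at 17 °C in ND96 (mM: NaCl 90, KCl 1.0, CaCl2 1.0, MgCl2 1.0, HEPES 5.0, pH 7.5) with 5% horse serum and penicillin/streptomycin. Two-electrode voltage clamp, steps 500–750 ms, +20 mV increments from −60 mV holding to +140 mV. Compound gravity-perfused at 20 μM. Iberiotoxin-sensitive outward current expressed as percent of control; mean of ≥5 oocytes.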
Molecule `Oc1ccc(Cl)cc1-n1c(O)nnc1-c1ccccc1` has an Activity of 101%. Work on `Oc1ccc(Cl)cc1-n1c(S)nnc1-c1ccc(C(F)(F)F)cc1` yielded an Activity of 128%. `Oc1ccc(Cl)cc1-n1c(O)nnc1-c1ccc(C(F)(F)F)cc1` was tested, and the Activity was 121%. For `Oc1ccc(Cl)cc1-c1nnc(O)n1-c1ccc(C(F)(F)F)cc1`, the Activity was 123%. Work on `O=c1[nH]c2cc(C(F)(F)F)ccc2n1-c1cc(Cl)ccc1O` yielded an Activity of 132%. `Oc1ccc(Cl)cc1-n1c(O)nnc1-c1cc(C(F)(F)F)cc(C(F)(F)F)c1` was tested, and the Activity was 159%. `Oc1ccc(Cl)cc1-n1c(O)nnc1Cc1ccc(C(F)(F)F)cc1` gave an Activity of 125%. Work on `Oc1ccc(Cl)cc1-n1c(O)nnc1-c1ccccc1C(F)(F)F` yielded an Activity of 107%. For `Oc1ccc(Cl)cc1-n1cnnc1-c1ccc(C(F)(F)F)cc1`, the Activity was 102%. For `Oc1ccc(Cl)cc1-n1cncc1-c1ccc(C(F)(F)F)cc1`, the Activity was 126%. For `Oc1ccc(Cl)cc1-n1c(O)nnc1-c1ccc(F)cc1`, the Activity was 118%. Work on `Cn1nc(-c2ccc(C(F)(F)F)cc2)n(-c2cc(Cl)ccc2O)c1=O` yielded an Activity of 93%. Molecule `O=c1onc(-c2cc(C(F)(F)F)cc(C(F)(F)F)c2)n1-c1cc(Cl)ccc1O` has an Activity of 92%. `Oc1ccc(Cl)cc1Cc1nnc(O)n1-c1ccc(C(F)(F)F)cc1` was tested, and the Activity was 84%. In the case of `Oc1ccc(Cl)c(-n2c(O)nnc2-c2ccc(C(F)(F)F)cc2)c1`, the Activity is reported as 101%. `Oc1ccc(-n2c(O)nnc2-c2ccc(C(F)(F)F)cc2)cc1Cl` gave an Activity of 99%. Molecule `O=c1[nH]c2cc(C(F)(F)F)ccc2n1-c1cc(C(F)(F)F)ccc1O` has an Activity of 116%. Molecule `Oc1ccc(Cl)cc1-c1nnc(O)n1Cc1ccc(C(F)(F)F)cc1` has an Activity of 128%. Work on `Oc1ccc(Cl)cc1Cc1nccn1-c1ccc(C(F)(F)F)cc1` yielded an Activity of 105%. Molecule `Nc1nnc(-c2ccc(C(F)(F)F)cc2)n1-c1cc(Cl)ccc1O` has an Activity of 117%. With `Oc1ccc(Cl)cc1-n1c(O)nnc1-c1cccc(C(F)(F)F)c1` the Activity was 138%. `Oc1ccc(Cl)cc1Cn1c(O)nnc1-c1ccc(C(F)(F)F)cc1` was tested, and the Activity was 109%. In the case of `O=c1onc(-c2ccc(C(F)(F)F)cc2)n1Cc1cc(Cl)ccc1O`, the Activity is reported as 101%.
